This note sets out measurements from article PMC3983348 (Journal of Medicinal Chemistry, 2014).

One experiment deals with T1, recombinant Top1 (Homo sapiens, UniProt P11387).
T1 sequence (P11387 1-765): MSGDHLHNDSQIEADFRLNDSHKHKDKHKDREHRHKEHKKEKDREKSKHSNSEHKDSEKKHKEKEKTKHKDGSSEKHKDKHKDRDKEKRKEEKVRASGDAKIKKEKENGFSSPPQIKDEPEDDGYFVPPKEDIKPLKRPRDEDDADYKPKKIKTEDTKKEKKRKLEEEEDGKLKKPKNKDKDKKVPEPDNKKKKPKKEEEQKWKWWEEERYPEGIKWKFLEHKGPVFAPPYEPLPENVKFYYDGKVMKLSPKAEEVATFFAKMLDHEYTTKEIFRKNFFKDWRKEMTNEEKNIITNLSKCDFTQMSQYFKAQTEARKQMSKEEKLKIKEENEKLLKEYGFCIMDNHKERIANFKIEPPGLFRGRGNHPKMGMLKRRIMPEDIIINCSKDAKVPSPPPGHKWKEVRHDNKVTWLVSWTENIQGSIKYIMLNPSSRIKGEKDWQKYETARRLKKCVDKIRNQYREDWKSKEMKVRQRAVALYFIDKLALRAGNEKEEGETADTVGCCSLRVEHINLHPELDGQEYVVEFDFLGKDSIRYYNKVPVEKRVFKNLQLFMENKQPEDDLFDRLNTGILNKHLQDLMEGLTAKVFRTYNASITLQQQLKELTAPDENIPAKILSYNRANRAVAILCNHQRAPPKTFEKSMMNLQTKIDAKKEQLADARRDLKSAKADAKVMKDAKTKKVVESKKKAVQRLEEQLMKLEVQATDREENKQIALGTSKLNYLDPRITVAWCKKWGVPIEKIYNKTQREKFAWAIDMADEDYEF
Kind of experiment: Top1-mediated DNA cleavage assay. The class given is biochemical. Conditions: compound-induced DNA cleavage, score based on the activity of 1 μM camptothecin.

The next experiment deals with melanoma, UACC-62. Kind of experiment: NCI-60 five-dose assay, UACC-62. Type of experiment: cell-based. The settings on record: Homo sapiens, UACC-62, read-out: cytotoxicity GI50, melanoma, UACC-62. Put shortly:
(§1)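 Run in the National Cancer Institute's NCI-60 human cancer cell panel. Test compounds were first screened in a one-dose assay at 10–5 M, reading growth percent relative to vehicle-treated control.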

Experiment [1] concerns panel of 60 different human cancer cell lines. Kind of experiment: NCI-60 five-dose assay, mean graph midpoint. The class given is cell-based. Conditions: mean graph midpoint of growth inhibition, five-dose assay 10^–8 to 10^–4 M.
Another experiment has as its target recombinant TDP1 (Homo sapiens, UniProt Q9NUW8). Put plainly: Gel-based assay measuring the inhibition of recombinant TDP1. Type of experiment: biochemical. Put shortly: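 Gel assay: a 5′-[32P]-labeled single-stranded DNA oligonucleotide with a 3′-phosphotyrosine (N14Y) was incubated with 5 pM recombinant TDP1 and test compound for 15 min at room temperature. Samples were run on 16% denaturing PAGE and quantified by phosphorimager densitometry.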

A further experiment deals with renal, SN12C. Kind of experiment: NCI-60 five-dose assay, SN12C. The class given is cell-based. The settings on record: Homo sapiens, read-out: cytotoxicity GI50, renal, SN12C. Put shortly:
as §1

Where [2] appears, read: read-out: TDP1 inhibition, score according to IC50.

For orientation: GI50 means the concentration at which growth is held to half of that of the control.

SMILES strings stand for the structures. Read-outs that look alike come from different tables or passages of the source.

Chain of recombinant TDP1 (Q9NUW8 whole entry): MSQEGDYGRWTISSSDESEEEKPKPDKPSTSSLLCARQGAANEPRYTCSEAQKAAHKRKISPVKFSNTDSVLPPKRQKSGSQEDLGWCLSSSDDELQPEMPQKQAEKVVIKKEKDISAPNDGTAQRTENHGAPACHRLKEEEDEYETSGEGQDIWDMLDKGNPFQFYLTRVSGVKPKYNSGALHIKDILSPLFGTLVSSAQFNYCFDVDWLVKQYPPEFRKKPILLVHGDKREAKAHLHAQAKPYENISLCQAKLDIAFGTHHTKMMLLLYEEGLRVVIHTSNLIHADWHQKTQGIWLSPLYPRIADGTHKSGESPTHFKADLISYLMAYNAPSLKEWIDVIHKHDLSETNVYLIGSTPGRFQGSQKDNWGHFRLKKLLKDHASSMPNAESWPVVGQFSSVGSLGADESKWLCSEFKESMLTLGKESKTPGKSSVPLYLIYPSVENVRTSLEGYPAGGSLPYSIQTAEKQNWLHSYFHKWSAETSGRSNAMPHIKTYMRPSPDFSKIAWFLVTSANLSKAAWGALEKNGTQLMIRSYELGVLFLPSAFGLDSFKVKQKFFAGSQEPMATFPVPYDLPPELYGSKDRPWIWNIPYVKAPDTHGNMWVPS

Regarding `COc1cc2c3c(n(C[C@@H](O)CO)c(=O)c2cc1OC)-c1cc2c(cc1C3=O)OCO2` [Compound 54, (2′R)-5,6-Dihydro-6-(2′,3′-dihydroxypropyl)-2,3-dimethoxy-8,9-methylenedioxy-5,11-dioxo-11H-indeno[1,2-c]isoquinoline], the Top1 cleavage result at recombinant Top1 is reported as “++++”. Moreover, the GI50 with melanoma, UACC-62 is 0.025 µM. Moreover, the MGM in experiment [1] amounted to 0.166 ± 0.005 µM.

Consider `COc1cc2c3c(n(C[C@@H]4O[C@H](CO)[C@@H](O)[C@H](O)[C@H]4O)c(=O)c2cc1OC)-c1cc2c(cc1C3=O)OCO2` [Compound 62], for which the Top1 cleavage entry on recombinant Top1 was “++ (++, between 50% and 75% activity)”. Besides, the IC50 on recombinant TDP1 (read-out: TDP1 IC50) was at least 12 µM; on recombinant TDP1 (setting [2]), 37 to 111 µM.

`COc1cc2c3c(n(CC(O)CO)c(=O)c2cc1OC)-c1cc2c(cc1C3=O)OCO2` (stereo not drawn) [Compound 52, (2′RS)-5,6-Dihydro-6-(2′,3′-dihydroxypropyl)-2,3-dimethoxy-8,9-methylenedioxy-5,11-dioxo-11H-indeno[1,2-c]isoquinoline]: the Top1 cleavage result at recombinant Top1 was “++++”. The MGM in experiment [1] was determined as 0.065 ± 0.011 µM.

On to `COc1cc2c3c(n(C[C@H](O)[C@@H](O)[C@H](O)[C@H](O)CO)c(=O)c2cc1OC)-c1cc2c(cc1C3=O)OCO2` [Compound 60, (2′S,3′R,4′R,5′R)-5,6-Dihydro-6-(2′,3′,4′,5′,6′-pentahydroxyhexyl)-2,3-dimethoxy-8,9-methylenedioxy-5,11-dioxo-11H-indeno[1,2-c]isoquinolone], for which the Top1 cleavage entry on recombinant Top1 was “+++ (+++, between 75% and 95% activity)”.

For the molecule `O=C1c2ccccc2-c2c1c1ccc([N+](=O)[O-])cc1c(=O)n2CC(O)CO` (stereo not drawn) [Compound 63, (2′RS)-5,6-Dihydro-6-(2′,3′-dihydroxypropyl)-3-nitro-5,11-dioxo-11H-indeno[1,2-c]isoquinoline], the Top1 cleavage entry at recombinant Top1 is “+++ (+++, between 75% and 95% activity)”. The molecule also yielded an MGM in experiment [1] of 0.389 ± 0.013 µM.

For `O=C1c2ccccc2-c2c1c1ccc([N+](=O)[O-])cc1c(=O)n2C[C@H](O)[C@H](O)[C@H](O)CO` [Compound 66, (2′S,3′S,4′R)-5,6-Dihydro-6-(2′,3′,4′,5′-tetrahydroxypentyl)-3-nitro-5,11-dioxo-11H-indeno[1,2-c]isoquinoline], the Top1 cleavage entry at recombinant Top1 is “++++(+)”. The molecule further showed an MGM in experiment [1] of 0.508 ± 0.041 µM.

Take `COc1cc2c3c(n(C[C@@H](O)[C@@H](O)[C@H](O)CO)c(=O)c2cc1OC)-c1cc2c(cc1C3=O)OCO2` [Compound 57, (2′R,3′R,4′R)-5,6-Dihydro-6-(2′,3′,4′,5′-tetrahydroxypentyl)-2,3-dimethoxy-8,9-methylenedioxy-5,11-dioxo-11H-indeno[1,2-c]isoquinoline]: the Top1 cleavage result on recombinant Top1 is “++++”. In addition, the MGM in experiment [1] was 2.94 ± 0.52 µM.

Turning to `O=C1c2ccccc2-c2c1c1ccc([N+](=O)[O-])cc1c(=O)n2C[C@H](O)[C@@H](O)[C@H](O)CO` [Compound 68, (2′S,3′R,4′R)-5,6-Dihydro-6-(2′,3′,4′,5′-tetrahydroxypentyl)-3-nitro-5,11-dioxo-11H-indeno[1,2-c]isoquinoline], at recombinant Top1, the Top1 cleavage result is reported as “++++(+)”. In addition, at recombinant TDP1 (setting [2]), the IC50 was in the range of 37 to 111 µM. The molecule further displayed an MGM in experiment [1] of 0.372 ± 0.024 µM.

Turning to `O=C1c2ccccc2-c2c1c1ccc([N+](=O)[O-])cc1c(=O)n2C[C@@H](O)[C@H](O)[C@H](O)CO` [Compound 65, (2′R,3′S,4′R)-5,6-Dihydro-6-(2′,3′,4′,5′-tetrahydroxypentyl)-3-nitro-5,11-dioxo-11H-indeno[1,2-c]isoquinoline], the Top1 cleavage result on recombinant Top1 was “++++”. Also, the IC50 at recombinant TDP1 (setting [2]) lay in the range of 37 to 111 µM. The 50% growth inhibitory concentration (GI50) in the experiment on renal, SN12C was 2.69 µM. Besides, the MGM in experiment [1] amounted to 1.58 µM.

Consider `COc1cc2c3c(n(C[C@H](O)[C@H](O)[C@H](O)CO)c(=O)c2cc1OC)-c1cc2c(cc1C3=O)OCO2` [Compound 56, (2′S,3′S,4′R)-5,6-Dihydro-6-(2′,3′,4′,5′-tetrahydroxypentyl)-2,3-dimethoxy-8,9-methylenedioxy-5,11-dioxo-11H-indeno[1,2-c]isoquinoline], for which the IC50 at recombinant TDP1 (setting [2]) lay in the range of 37 to 111 µM. Also, the MGM in experiment [1] turned out to be 1.43 ± 0.44 µM.

Take `O=C1c2ccccc2-c2c1c1ccc([N+](=O)[O-])cc1c(=O)n2C[C@@H]1O[C@H](CO)[C@@H](O)[C@H](O)[C@H]1O` [Compound 71]: the Top1 cleavage entry at recombinant Top1 was “++ (++, between 50% and 75% activity)”. Further, the IC50 on recombinant TDP1 was at least 12 µM; at recombinant TDP1 (setting [2]), 12 to 37 µM.

Regarding `COc1cc2c3c(n(C[C@@H](O)[C@H](O)[C@H](O)CO)c(=O)c2cc1OC)-c1cc2c(cc1C3=O)OCO2` [Compound 55, (2′R,3′S,4′R)-5,6-Dihydro-6-(2′,3′,4′,5′-tetrahydroxypentyl)-2,3-dimethoxy-8,9-methylenedioxy-5,11-dioxo-11H-indeno[1,2-c]isoquinoline], the Top1 cleavage result at recombinant Top1 was “+++ (+++, between 75% and 95% activity)”. The same molecule yielded an MGM in experiment [1] of 5.62 ± 0.18 µM.

Consider `COc1cc2c3c(n(C[C@@H](O)[C@@H](O)[C@H](O)[C@H](O)CO)c(=O)c2cc1OC)-c1cc2c(cc1C3=O)OCO2` [Compound 61, (2′R,3′R,4′R,5′R)-5,6-Dihydro-6-(2′,3′,4′,5′,6′-pentahydroxyhexyl)-2,3-dimethoxy-8,9-methylenedioxy-5,11-dioxo-11H-indeno[1,2-c]isoquinoline], for which the Top1 cleavage result at recombinant Top1 was “++++”.

With `COc1cc2c3c(n(C[C@H](O)[C@@H](O)[C@@H](O)[C@H](O)CO)c(=O)c2cc1OC)-c1cc2c(cc1C3=O)OCO2` [Compound 59, (2′S,3′R,4′S,5′R)-5,6-Dihydro-6-(2′,3′,4′,5′,6′-pentahydroxyhexyl)-2,3-dimethoxy-8,9-methylenedioxy-5,11-dioxo-11H-indeno[1,2-c]isoquinoline], the Top1 cleavage entry on recombinant Top1 is “++ (++, between 50% and 75% activity)”. Further, the IC50 on recombinant TDP1 (setting [2]) lay within 37 to 111 µM.

For the molecule `O=C1c2ccccc2-c2c1c1ccc([N+](=O)[O-])cc1c(=O)n2C[C@@H](O)[C@@H](O)[C@H](O)[C@H](O)CO` [Compound 70, (2′R,3′R,4′R,5′R)-5,6-Dihydro-6-(2′,3′,4′,5′,6′-pentahydroxyhexyl)-3-nitro-5,11-dioxo-11H-indeno[1,2-c]isoquinoline], the Top1 cleavage entry at recombinant Top1 is “++++”. In addition, on recombinant TDP1 (setting [2]), the IC50 was 37 to 111 µM. The MGM in experiment [1] was found to be 16.6 µM.

As for `O=C1c2ccccc2-c2c1c1ccc([N+](=O)[O-])cc1c(=O)n2C[C@@H](O)CO` [Compound 64, (2′R)-5,6-Dihydro-6-(2′,3′-dihydroxypropyl)-3-nitro-5,11-dioxo-11H-indeno[1,2-c]isoquinoline], the Top1 cleavage entry on recombinant Top1 was “+++ (+++, between 75% and 95% activity)”. The MGM in experiment [1] turned out to be 0.332 ± 0.022 µM.

Take `O=C1c2ccccc2-c2c1c1ccc([N+](=O)[O-])cc1c(=O)n2C[C@@H](O)[C@@H](O)[C@H](O)CO` [Compound 67, (2′R,3′R,4′R)-5,6-Dihydro-6-(2′,3′,4′,5′-tetrahydroxypentyl)-3-nitro-5,11-dioxo-11H-indeno[1,2-c]isoquinoline]: at recombinant Top1, the Top1 cleavage entry is “++++”. For the same molecule, the IC50 at recombinant TDP1 (setting [2]) is 12 to 37 µM. In experiment [1], this molecule had an MGM of 1.66 µM.

Regarding `COc1cc2c3c(n(C[C@H](O)CO)c(=O)c2cc1OC)-c1cc2c(cc1C3=O)OCO2` [Compound 53, (2′S)-5,6-Dihydro-6-(2′,3′-dihydroxypropyl)-2,3-dimethoxy-8,9-methylenedioxy-5,11-dioxo-11H-indeno[1,2-c]isoquinoline], the Top1 cleavage entry at recombinant Top1 is “++++”. The molecule further yielded an MGM in experiment [1] of 0.049 ± 0.003 µM.
